Experimental data taken from ChEMBL document CHEMBL1141216, “Mono- or diphenylpyridazines connected to N-(2,4-difluorophenyl)-N'-heptylurea as acyl-CoA:cholesterol acyltransferase inhibitors” (J Med Chem, 2005).
pIC50: −log10 of the molar value.

Assays:
[1] = biological target: T1, Sterol O-acyltransferase 1 (Rattus norvegicus) (UniProt O70536); assay: Inhibition of ACAT expressed in rat liver microsomes at 50 ug/ml; conditions: Microsome
T1 sequence (whole entry): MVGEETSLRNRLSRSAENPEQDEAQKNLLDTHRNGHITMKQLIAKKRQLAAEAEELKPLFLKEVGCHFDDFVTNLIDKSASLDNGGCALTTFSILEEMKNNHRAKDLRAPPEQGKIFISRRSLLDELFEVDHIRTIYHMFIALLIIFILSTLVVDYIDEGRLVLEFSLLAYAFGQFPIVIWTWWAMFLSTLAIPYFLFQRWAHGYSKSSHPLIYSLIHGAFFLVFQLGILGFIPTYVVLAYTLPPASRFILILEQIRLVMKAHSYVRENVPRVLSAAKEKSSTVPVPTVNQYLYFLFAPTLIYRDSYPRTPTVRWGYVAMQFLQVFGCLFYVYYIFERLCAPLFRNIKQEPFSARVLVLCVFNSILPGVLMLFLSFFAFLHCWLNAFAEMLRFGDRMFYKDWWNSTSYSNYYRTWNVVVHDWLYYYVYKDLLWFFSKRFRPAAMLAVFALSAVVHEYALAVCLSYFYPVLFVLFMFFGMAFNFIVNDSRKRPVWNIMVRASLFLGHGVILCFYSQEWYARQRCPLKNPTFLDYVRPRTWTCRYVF
Summary of the method: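 Rat liver microsomes were the enzyme source, assayed by a previously described method. Compounds were tested at 50 μg/mL, and the readout was % ACAT inhibition. Values are means of three experiments differing by less than 10%. GERI-BP001M served as reference.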

[2] = biological target: T2, Sterol O-acyltransferase 1 (Rattus norvegicus, UniProt O70536); assay: Inhibition of ACAT expressed in rat liver microsomes; design: species or system Microsome
T2 sequence (O70536 whole entry): T1 sequence (whole entry)

[3] = biological target: T3, Sterol O-acyltransferase 2 (Homo sapiens, UniProt O75908); assay: Inhibition of human ACAT2 expressed in Hi5 cells; design: species or system BTI-TN-5B1-4
T3 sequence (O75908 whole entry): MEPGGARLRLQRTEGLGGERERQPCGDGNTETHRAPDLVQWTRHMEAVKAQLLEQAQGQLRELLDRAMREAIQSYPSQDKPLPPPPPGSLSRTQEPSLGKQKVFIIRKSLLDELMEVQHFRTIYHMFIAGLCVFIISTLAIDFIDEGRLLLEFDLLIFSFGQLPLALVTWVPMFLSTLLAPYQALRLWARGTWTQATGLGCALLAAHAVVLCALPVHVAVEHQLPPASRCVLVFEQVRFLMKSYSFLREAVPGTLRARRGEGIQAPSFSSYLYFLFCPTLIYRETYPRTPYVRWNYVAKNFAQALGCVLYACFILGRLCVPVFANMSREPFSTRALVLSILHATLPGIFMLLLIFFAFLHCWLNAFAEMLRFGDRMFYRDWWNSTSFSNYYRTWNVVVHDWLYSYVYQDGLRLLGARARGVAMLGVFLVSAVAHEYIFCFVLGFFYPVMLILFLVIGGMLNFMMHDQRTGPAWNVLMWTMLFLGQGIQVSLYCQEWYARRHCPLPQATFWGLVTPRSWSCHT
Summary of the method: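 Human ACAT-2 was expressed by baculovirus in Hi5 insect cells, and microsomal fractions of these cells were the enzyme source. Activity was measured by the Brecher and Chan method with slight modification.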

[4] = biological target: T4, Sterol O-acyltransferase 1 (Homo sapiens, UniProt P35610); assay: Inhibition of human ACAT1 expressed in Hi5 cells; design: species or system BTI-TN-5B1-4
T4 sequence (P35610 whole entry): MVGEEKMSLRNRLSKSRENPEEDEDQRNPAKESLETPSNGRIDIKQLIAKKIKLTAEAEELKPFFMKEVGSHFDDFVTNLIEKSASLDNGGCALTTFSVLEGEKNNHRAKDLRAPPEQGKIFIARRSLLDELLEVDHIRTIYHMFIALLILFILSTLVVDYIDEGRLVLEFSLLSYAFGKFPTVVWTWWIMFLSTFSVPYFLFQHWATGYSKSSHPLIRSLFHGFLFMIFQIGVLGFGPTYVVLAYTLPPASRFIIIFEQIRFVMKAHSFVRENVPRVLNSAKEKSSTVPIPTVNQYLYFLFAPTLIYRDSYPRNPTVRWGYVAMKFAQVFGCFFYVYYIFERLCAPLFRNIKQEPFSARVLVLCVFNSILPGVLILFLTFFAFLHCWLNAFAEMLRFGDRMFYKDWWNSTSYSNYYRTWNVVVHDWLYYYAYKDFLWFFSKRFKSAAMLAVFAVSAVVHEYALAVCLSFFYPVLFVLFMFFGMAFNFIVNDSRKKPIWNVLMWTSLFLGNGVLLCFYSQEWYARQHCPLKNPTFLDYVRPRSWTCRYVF

SMILES	inhibition [1]	pIC50 [2]	pIC50 [3]	pIC50 [4]
CCCCCCCN(CCCCCSc1ccc(-c2ccccc2)nn1)C(=O)Nc1ccc(F)cc1F	44%			
CCCCCCCN(CCCCCS(=O)(=O)c1ccc(-c2ccccc2)nn1)C(=O)Nc1ccc(F)cc1F	43%			
CCCCCCCN(CCCCCSc1cc(-c2ccccc2)c(-c2ccccc2)nn1)C(=O)Nc1ccc(F)cc1F	75%			
CCCCCCCN(CCCCC[S+]([O-])c1cc(-c2ccccc2)c(-c2ccccc2)nn1)C(=O)Nc1ccc(F)cc1F (centres undefined)	65%			
CCCCCCCN(CCCCC[S+]([O-])c1ccc(-c2ccccc2)nn1)C(=O)Nc1ccc(F)cc1F (centres undefined)	55%			
CCCCCCCN(CCCCCNc1cc(-c2ccccc2)c(-c2ccccc2)nn1)C(=O)Nc1ccc(F)cc1F	87%	5.63	5.76	
CCCCCCCN(CCCCCS(=O)(=O)c1cc(-c2ccccc2)c(-c2ccccc2)nn1)C(=O)Nc1ccc(F)cc1F	70%			

Now from value to molecule:

inhibition [1]	pIC50 [2]	pIC50 [3]	pIC50 [4]	SMILES
89%	5.92	5.68	5.27	CCCCCCCN(CCCCCNc1ccc(-c2ccccc2)nn1)C(=O)Nc1ccc(F)cc1F
62%				CCCCCCCN(CCCCC[S+]([O-])c1cc(-c2ccccc2)cnn1)C(=O)Nc1ccc(F)cc1F (centres undefined)
46%	4.44	4.00		CCCCCCCN(CCCCCNc1cc(-c2ccccc2)cnn1)C(=O)Nc1ccc(F)cc1F
75%				CCCCCCCN(CCCCCSc1cc(-c2ccccc2)cnn1)C(=O)Nc1ccc(F)cc1F
67%				CCCCCCCN(CCCCCS(=O)(=O)c1cc(-c2ccccc2)cnn1)C(=O)Nc1ccc(F)cc1F
